From ChEMBL document CHEMBL4480412, “Deleting a Chromatin Remodeling Gene Increases the Diversity of Secondary Metabolites Produced by Colletotrichum higginsianum” (2019)
Converted amounts (≈) assume the structure as drawn.

How the values were obtained:
Botrytis cinerea = assay: Antifungal activity against Botrytis cinerea B05.10 by EUCAST method; assay type: functional
Method in brief: (§1)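 Susceptibility testing by the EUCAST method; read-out is minimal inhibitory concentration (MIC). Amphotericin B used as reference antifungal.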

Rhizopus arrhizus = assay: Antifungal activity against Rhizopus oryzae ATCC 11145 by EUCAST method; assay type: functional; method in brief: as §1
Homo sapiens [1] = species on record: Homo sapiens; assay: Inhibition of hyaluronidase (unknown origin) at 200 uM relative to control
Homo sapiens [2] = species on record: Homo sapiens; assay: Inhibition of elastase (unknown origin) at 200 uM relative to control
[3] = Antioxidant activity assessed as DPPH radical scavenging activity at 200 uM; assay type: functional
[4] = target: Collagenase (Homo sapiens) (UniProt P08253+P14780+P22894+P45452+P03956); assay: Inhibition of collagenase (unknown origin) at 200 uM relative to control; assay type: protein assay
Micrococcus luteus = assay: Antibacterial activity against Micrococcus luteus ATCC 10240 by broth microdilution method; assay type: functional
Method in brief: (§2)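 Broth microdilution run to CLSI guidelines; read-out is minimal inhibitory concentration (MIC). Chloramphenicol used as reference antibacterial.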

Bacillus spizizenii = assay: Antibacterial activity against Bacillus subtilis ATCC 6633 by broth microdilution method; assay type: functional; method in brief: as §2
Aspergillus ochraceus = assay: Antifungal activity against Aspergillus ochraceus ATCC 1009 by EUCAST method; assay type: functional; method in brief: as §1
[5] = target: T1, Tyrosinase (Homo sapiens) (UniProt P14679); assay: Inhibition of tyrosinase (unknown origin) at 200 uM relative to control
T1 sequence (whole entry): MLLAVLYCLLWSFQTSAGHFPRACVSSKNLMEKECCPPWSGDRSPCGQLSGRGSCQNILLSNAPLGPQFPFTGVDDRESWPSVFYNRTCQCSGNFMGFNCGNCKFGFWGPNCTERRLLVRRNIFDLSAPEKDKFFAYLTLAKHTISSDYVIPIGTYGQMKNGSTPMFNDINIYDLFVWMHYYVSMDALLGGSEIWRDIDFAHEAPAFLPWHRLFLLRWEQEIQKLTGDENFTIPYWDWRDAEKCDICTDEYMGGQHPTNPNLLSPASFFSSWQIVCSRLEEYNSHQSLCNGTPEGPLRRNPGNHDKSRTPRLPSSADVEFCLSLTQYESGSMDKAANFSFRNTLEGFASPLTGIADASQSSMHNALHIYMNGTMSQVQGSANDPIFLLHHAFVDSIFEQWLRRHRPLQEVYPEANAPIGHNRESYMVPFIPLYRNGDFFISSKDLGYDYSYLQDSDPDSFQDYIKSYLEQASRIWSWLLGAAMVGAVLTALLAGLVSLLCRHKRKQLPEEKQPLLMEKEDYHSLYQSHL

Escherichia coli = assay: Antibacterial activity against Escherichia coli ATCC 25922 by broth microdilution method; assay type: functional; method in brief: as §2

Compound	MIC (Botrytis cinerea)	MIC (Rhizopus arrhizus)	inhibition (Homo sapiens [1])	inhibition (Homo sapiens [2])	inhibition [3]	inhibition [4]	MIC (Micrococcus luteus)	MIC (Bacillus spizizenii)	MIC (Aspergillus ochraceus)	inhibition [5]	MIC (Escherichia coli)
CC(C)=CCc1c(O)cc(C)c(C=O)c1O	> 225 µM	> 225 µM	< 20%	< 20%	< 20%	< 20%	> 225 µM	> 225 µM	> 225 µM	< 20%	> 225 µM
C=C1CC[C@@H]2[C@](C)(CC[C@H]3O[C@@H](C(C)(C)O)CC[C@@]23C)[C@@H]1Cc1c(O)c(C)c(C)oc1=O	> 225 µM	> 225 µM	< 20%	< 20%	< 20%	< 20%	> 225 µM	> 225 µM	> 225 µM	< 20%	> 225 µM
C=C1CC[C@@H]2[C@](C)(CC[C@H]3O[C@H](C(C)(C)O)CC[C@@]23C)[C@@H]1Cc1c(O)c(C)c(C)oc1=O	> 225 µM	> 225 µM	< 20%	< 20%	< 20%	< 20%	> 225 µM	> 225 µM	> 225 µM	< 20%	> 225 µM
CC(C)=CCc1c(O)cc(C)c(C(=O)O)c1O	> 225 µM	> 225 µM	< 20%	< 20%	< 20%	< 20%	> 225 µM	> 225 µM	> 225 µM	< 20%	> 225 µM
CO[C@@H]1[C@@H](O)[C@H](O)[C@H](OC(=O)C2=CC[C@H](C(C)C)[C@H]3C=C(C)CC[C@@H]23)[C@H](OC)[C@H]1O	> 225 µM	> 225 µM	< 20%	< 20%	< 20%	< 20%	> 225 µM	> 225 µM	> 225 µM	< 20%	> 225 µM
C[C@@H]1[C@H](O)[C@@H](C)/C=C/C=C/C=C/C=C/C=C/C=C/C=C/[C@H](O[C@@H]2O[C@H](C)[C@@H](O)[C@H](N)[C@@H]2O)C[C@@H]2O[C@](O)(C[C@@H](O)C[C@@H](O)[C@H](O)CC[C@@H](O)C[C@@H](O)CC(=O)O[C@H]1C)C[C@H](O)[C@H]2C(=O)O [AMPHOTERICIN B]	2 µM (≈ 1.85 µg/mL)	2 µM (≈ 1.85 µg/mL)							2 µM (≈ 1.85 µg/mL)		
O=C(N[C@H](CO)[C@H](O)c1ccc([N+](=O)[O-])cc1)C(Cl)Cl [CHLORAMPHENICOL]							10 µM (≈ 3.23 µg/mL)	10 µM (≈ 3.23 µg/mL)			10 µM (≈ 3.23 µg/mL)
